ChEMBL document CHEMBL1141265, “Flavonoids as opioid receptor ligands: identification and preliminary structure-activity relationships” (J Nat Prod, 2007)
The source made the active and inactive calls. No cut-off for these calls is given here.

Key:
[1] = Selectivity for antagonist activity at human delta opioid receptor to kappa opioid receptor expressed in CHO cells by [35S]GTP-gamma-S assay; type: functional
[2] = target: Mu-type opioid receptor (Homo sapiens) (UniProt P35372); experiment: Intrinsic activity at human […] mu receptor expressed in CHO cells upto 10 uM by [35S]GTP-gamma-S assay; type: functional, cell-based
Procedure, shortened: (§1)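 Screened at 10 μM for agonist or inverse-agonist activity on CHO membrane homogenates expressing human δ, κ or μ receptor; 0.1 nM [35S]GTPγS, 1 μM GDP, 50 mM HEPES pH 7.4, 1 h room temperature, duplicates; bound label separated by vacuum filtration over GF-B, scintillation counted, normalized to vehicle basal binding; subtype-selective agonist run as positive control.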

[3] = target: Kappa-type opioid receptor (Homo sapiens) (UniProt P41145); experiment: Intrinsic activity at human kappa opioid receptor expressed in CHO cells upto 10 uM by [35S]GTP-gamma-S assay; type: functional, cell-based; procedure, shortened: as §1
[4] = Selectivity for antagonist activity at human mu opioid receptor to kappa opioid receptor expressed in CHO cells by [35S]GTP-gamma-S assay; type: functional
[5] = target: T1, Delta-type opioid receptor (Homo sapiens, UniProt P41143); experiment: Intrinsic activity at human delta opioid receptor expressed in CHO cells upto 10 uM by [35S]GTP-gamma-S assay; type: functional, cell-based; procedure, shortened: as §1
[6] = target: Kappa-type opioid receptor (Homo sapiens) (UniProt P41145); experiment: Antagonist activity at human kappa opioid receptor expressed in CHO cells by [35S]GTP-gamma-S assay; type: functional, cell-based
Procedure, shortened: (§2)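 Ke from rightward shift of the agonist concentration–response curve (DAMGO μ, DPDPE δ, U69,593 κ) by one fixed concentration of test compound; membranes from stably transfected CHO cells, 0.1 nM [35S]GTPγS, 10 μM GDP, 50 mM HEPES pH 7.4, 1 h room temperature, duplicates, filtration then scintillation counting; EC50s by three-parameter logistic fit, Ke = [L]/[(A′/A) − 1].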

[7] = target: T1, Delta-type opioid receptor; experiment: Antagonist activity at human delta opioid receptor expressed in CHO cells by [35S]GTPgammaS assay; type: functional, cell-based; procedure, shortened: as §2
[8] = target: Mu-type opioid receptor (Homo sapiens) (UniProt P35372); experiment: Antagonist activity at human mu opioid receptor expressed in CHO cells by [35S]GTP-gamma-S assay; type: functional, cell-based
[9] = Agonist activity at opioid receptor relative to U69,593; type: functional
[10] = Binding affinity to opiate receptor
[11] = target: T1, Delta-type opioid receptor; experiment: Binding affinity to delta opioid receptor

T1 sequence (P41143 whole entry): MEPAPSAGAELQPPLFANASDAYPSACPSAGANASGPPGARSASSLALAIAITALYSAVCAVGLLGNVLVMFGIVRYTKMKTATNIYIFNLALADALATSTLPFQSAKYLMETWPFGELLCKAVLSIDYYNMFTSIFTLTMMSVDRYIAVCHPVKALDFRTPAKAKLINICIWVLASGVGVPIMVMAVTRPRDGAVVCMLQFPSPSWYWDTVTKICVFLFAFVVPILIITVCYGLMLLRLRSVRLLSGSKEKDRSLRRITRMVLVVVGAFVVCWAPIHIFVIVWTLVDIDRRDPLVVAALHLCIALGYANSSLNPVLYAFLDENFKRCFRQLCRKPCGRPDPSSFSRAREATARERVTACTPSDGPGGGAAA
Chain of Mu-type opioid receptor (Homo sapiens) (P35372 whole entry): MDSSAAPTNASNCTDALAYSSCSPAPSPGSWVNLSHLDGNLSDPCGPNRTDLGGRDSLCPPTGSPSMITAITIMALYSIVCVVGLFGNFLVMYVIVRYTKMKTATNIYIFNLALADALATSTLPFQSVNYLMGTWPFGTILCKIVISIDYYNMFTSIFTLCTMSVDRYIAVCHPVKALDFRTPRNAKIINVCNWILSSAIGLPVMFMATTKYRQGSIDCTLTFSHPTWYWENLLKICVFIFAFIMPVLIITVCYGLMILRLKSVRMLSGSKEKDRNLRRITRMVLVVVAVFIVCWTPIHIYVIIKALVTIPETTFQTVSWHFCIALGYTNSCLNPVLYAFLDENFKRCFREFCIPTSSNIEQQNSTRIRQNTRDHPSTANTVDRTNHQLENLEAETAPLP
Chain of Kappa-type opioid receptor (Homo sapiens) (P41145 whole entry): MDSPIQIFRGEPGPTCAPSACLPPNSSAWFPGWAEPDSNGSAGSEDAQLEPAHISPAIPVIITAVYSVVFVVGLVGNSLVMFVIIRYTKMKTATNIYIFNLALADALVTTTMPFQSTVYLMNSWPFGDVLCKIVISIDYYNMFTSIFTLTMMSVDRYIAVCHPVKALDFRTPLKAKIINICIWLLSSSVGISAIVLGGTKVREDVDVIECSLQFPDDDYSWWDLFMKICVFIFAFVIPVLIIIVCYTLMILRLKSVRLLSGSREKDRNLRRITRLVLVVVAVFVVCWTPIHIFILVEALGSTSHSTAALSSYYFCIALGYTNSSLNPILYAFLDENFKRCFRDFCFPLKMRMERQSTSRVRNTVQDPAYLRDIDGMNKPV

SMILES | Ratio Ki [1] | Intrinsic activity [2] | Intrinsic activity [3] | Antagonist selectivity ratio [4] | Intrinsic activity [5] | Ke [6] [nM] | Ke [7] [nM] | Ke [8] [nM] | Intrinsic activity [9] | IC50 [10] [nM] | Ratio pKi [1] | Ratio pKi [4] | Emax [9] [%] | Ki [11] [nM]
O=C(O[C@@H]1Cc2c(O)cc(O)cc2O[C@H]1c1ccc(O)c(O)c1)c1cc(O)c(O)c(O)c1 [(-)-CATECHINGALLATE] | 4.3 | inactive | inactive | 0.95 | inactive | 220 | 950 | 210 | – | – | – | – | – | –
COc1ccc([C@@H]2CC(=O)c3c(O)cc(O)cc3O2)cc1O | – | – | – | – | – | > 10000 | > 10000 | > 10000 | – | – | – | – | – | –
Oc1ccc2c3c1O[C@H]1c4[nH]c5c(c4C[C@@]4(O)[C@@H](C2)N(CC2CC2)CC[C@]314)C[C@@]1(O)[C@H]2Cc3ccc(O)c4c3[C@@]1(CCN2CC1CC1)[C@H]5O4 [NORBINALTORPHIMINE] | 580 | – | – | 520 | – | – | – | – | – | – | – | – | – | –
O=c1cc(-c2ccc(O)cc2)oc2cc(O)cc(O)c12 [APIGENIN] | 2.4 | inactive | inactive | 1 | inactive | 410 | 970 | 410 | – | – | – | – | – | –
O=C1C[C@@H](c2ccc(O)cc2)Oc2cc(O)cc(O)c21 [NARINGENIN] | 2.2 | – | – | 1.4 | – | 1700 | 3680 | 2300 | – | – | – | – | – | –
Oc1cc(O)c2c(c1)O[C@H](c1ccc(O)c(O)c1)[C@H](O)C2 | – | – | – | – | – | – | – | – | inactive | – | – | – | – | –
Oc1cc(O)c2c(c1)O[C@@H](c1ccc(O)c(O)c1)[C@@H](O)C2 [(+)-EPICATECHIN] | 0.37 | – | – | 0.52 | – | 5810 | 2170 | 3020 | inactive | – | – | – | – | –
O=C(O[C@@H]1Cc2c(O)cc(O)cc2O[C@@H]1c1ccc(O)c(O)c1)c1cc(O)c(O)c(O)c1 [EPICATECHIN GALLATE] | 0.89 | inactive | inactive | 0.79 | inactive | 1900 | 1700 | 1500 | – | 36 | – | – | – | –
Oc1cc(O)c2c(c1)O[C@H](c1cc(O)c(O)c(O)c1)[C@H](O)C2 [EPIGALLOCATECHIN] | 8 | inactive | inactive | 1.2 | inactive | 250 | 1990 | 300 | – | – | – | – | – | –
O=c1c(O[C@@H]2O[C@H](CO)[C@H](O)[C@H](O)[C@H]2O)c(-c2ccc(O)c(O)c2)oc2cc(O)cc(O)c12 [HYPEROSIDE] | 27 | – | – | 1.1 | – | 340 | 9070 | 390 | – | – | – | – | – | –
CC(C)[C@@H](CN1CC[C@@](C)(c2cccc(O)c2)[C@@H](C)C1)NC(=O)[C@H]1Cc2ccc(O)cc2CN1 [JDTIC] | 3800 | – | – | 1250 | – | – | – | – | – | – | – | – | – | –
Oc1cc(O)c2c(c1)O[C@H](c1ccc(O)c(O)c1)[C@@H](O)C2 [CIANIDANOL] | – | – | – | – | – | 320 | 1180 | > 10000 | inactive | – | 3.7 | >31 | – | –
O=c1cc(-c2ccc(O)cc2)oc2cc(O)ccc12 | 1.3 | – | – | 0.3 | – | 1610 | 2090 | 480 | – | – | – | – | – | –
Oc1cc(O)c2c(c1)O[C@@H](c1ccc(O)c(O)c1)[C@H](O)C2 [(-)-CATECHIN] | 0.49 | – | – | 0.67 | – | 3600 | 1770 | 2400 | – | – | – | – | 18 | –
O=C1c2c(O)cc(O)cc2O[C@H](c2ccc(O)c(O)c2)[C@H]1O [(+)-TAXIFOLIN] | 1.2 | – | – | 0.93 | – | 3280 | 3820 | 3070 | – | – | – | – | – | –
O=c1cc(-c2ccc(O)c(-c3c(O)cc(O)c4c(=O)cc(-c5ccc(O)cc5)oc34)c2)oc2cc(O)cc(O)c12 [AMENTOFLAVONE] | 12 | inactive | inactive | >20 | inactive | 490 | 6000 | > 10000 | – | – | – | – | – | 36
O=C1CC(c2ccc(O)cc2)Oc2ccccc21 (stereo not drawn) [4'-HYDROXY-FLAVANONE] | 6.3 | – | – | 1.1 | – | 550 | 3490 | 590 | – | – | – | – | – | –
